Test results from ChEMBL document CHEMBL1153632, “HCV NS5B polymerase inhibitors 1: Synthesis and in vitro activity of 2-(1,1-dioxo-2H-[1,2,4]benzothiadiazin-3-yl)-1-hydroxynaphthalene derivatives” (Bioorg Med Chem Lett, 2009).

Target: not listed separately
Assay: Inhibition of HCV 1a NS5B polymerase
Design: species or system Hepatitis C virus subtype 1a
Conditions: not given

IC50 [µM]	Structure (SMILES)
0.00125	CC(C)CC[C@@]1(C)C(=O)C(C2=NS(=O)(=O)c3cc(NS(C)(=O)=O)ccc3N2)=C(O)c2ccccc21

Target: not listed separately
Assay: Inhibition of HCV isolate HC-J4 NS5B deltaC21 polymerase
Design: species or system Hepatitis C virus isolate HC-J4
Conditions: not given
Summary of the method: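 Genotype 1b J4 ΔC21 enzyme (5 nM) in 20 mM Tris pH 7.5 with 5 mM MgCl₂, 5 mM KCl, 1 mM EDTA, 2 mM DTT and 0.01% BSA, room temperature. Serial DMSO dilutions were preincubated with enzyme for 5 min. Reaction was started with 250 nM 5′-biotin-rU₁₂ primer, poly-rA template, UTP and ³H-UTP, in 5% DMSO, and run 2 h. Stopped with EDTA/streptavidin SPA beads, then CsCl; scintillation counting.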

IC50 [µM]	Structure (SMILES)
0.00033	CC(C)CC[C@@]1(C)C(=O)C(C2=NS(=O)(=O)c3cc(NS(C)(=O)=O)ccc3N2)=C(O)c2ccccc21
27	COc1c(C2=NS(=O)(=O)c3ccccc3N2)cc(CCC(C)C)c2ccccc12
0.63	COc1c(C2=NS(=O)(=O)c3cc(NS(C)(=O)=O)ccc3N2)c(OC)c2ccccc2c1CCC(C)C
0.048	COc1c(C2=NS(=O)(=O)c3cc(NS(C)(=O)=O)ccc3N2)cc(CCC(C)C)c2ccccc12
0.53	CC(C)CCc1c(O)c2c(c3ccccc13)OCN1C2=NS(=O)(=O)c2cc(NS(C)(=O)=O)ccc21
0.037	COc1c(C2=NS(=O)(=O)c3cc(NS(C)(=O)=O)ccc3N2)c(O)c2ccccc2c1CCC(C)C
0.031	CC(C)CCc1c(F)c(C2=NS(=O)(=O)c3cc(NS(C)(=O)=O)ccc3N2)c(O)c2ccccc12
8.7	CC(C)CCc1c2c(c(O)c3ccccc13)C1=NS(=O)(=O)c3cc(NS(C)(=O)=O)ccc3N1CO2
8.4	CC(C)CCc1cc(C2=NS(=O)(=O)c3ccccc3N2)c(O)c2ccccc12
0.15	CC(C)CCc1cc(C2=NS(=O)(=O)c3cc(NS(C)(=O)=O)ccc3N2)c(O)c2ccccc12
0.11	CC(C)CCc1c(F)c(C2=NS(=O)(=O)c3ccccc3N2)c(O)c2ccccc12
< 0.005	CC(C)CCC1(O)C(=O)C(C2=NS(=O)(=O)c3cc(NS(C)(=O)=O)ccc3N2)=C(O)c2ccccc21 (stereo not given)
0.49	CC(C)CCc1c2c(c(O)c3ccccc13)C1=Nc3ccc(NS(C)(=O)=O)cc3S(=O)(=O)N1CO2
0.005	COc1c(C2=NS(=O)(=O)c3cc(NS(C)(=O)=O)ccc3N2)c(O)c(CCC(C)C)c2ccccc12
1.3	CC(C)CCc1c(O)c2c(c3ccccc13)OCN1C2=Nc2ccc(NS(C)(=O)=O)cc2S1(=O)=O

Tested on: Hepatitis C virus
Assay: Antiviral activity against HCV 1b infected in human HuH7 cells after 46 to 50 hrs by luc/neo ET replicon assay
Assay type: functional, organism-based, Hepacivirus hominis
Conditions: genotype 1b, Huh-7
Summary of the method: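 Huh-7 cells stably carrying luc/neo ET replicon, grown in DMEM with 10% FCS, were seeded at 5 × 10³ cells/well. Serially diluted compounds were added about 24 h after plating, at 1% final DMSO. After 46–50 h exposure, cells were lysed with BrightGLO reagent for 2 min at 20 °C and luminescence was read.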

EC50 [µM]	Structure (SMILES)
0.417	CC(C)CCn1c(=O)c(C2=NS(=O)(=O)c3ccccc3N2)c(O)c2ccccc21
9.5	COc1c(C2=NS(=O)(=O)c3ccccc3N2)cc(CCC(C)C)c2ccccc12
> 100	COc1c(C2=NS(=O)(=O)c3cc(NS(C)(=O)=O)ccc3N2)c(OC)c2ccccc2c1CCC(C)C
21	COc1c(C2=NS(=O)(=O)c3cc(NS(C)(=O)=O)ccc3N2)cc(CCC(C)C)c2ccccc12
34	CC(C)CCc1c(O)c2c(c3ccccc13)OCN1C2=NS(=O)(=O)c2cc(NS(C)(=O)=O)ccc21
2.9	COc1c(C2=NS(=O)(=O)c3cc(NS(C)(=O)=O)ccc3N2)c(O)c2ccccc2c1CCC(C)C
2.7	CC(C)CCc1c(F)c(C2=NS(=O)(=O)c3cc(NS(C)(=O)=O)ccc3N2)c(O)c2ccccc12
> 100	CC(C)CCc1c2c(c(O)c3ccccc13)C1=NS(=O)(=O)c3cc(NS(C)(=O)=O)ccc3N1CO2
26	CC(C)CCc1cc(C2=NS(=O)(=O)c3ccccc3N2)c(O)c2ccccc12
4.3	CC(C)CCc1cc(C2=NS(=O)(=O)c3cc(NS(C)(=O)=O)ccc3N2)c(O)c2ccccc12
19	CC(C)CCc1c(F)c(C2=NS(=O)(=O)c3ccccc3N2)c(O)c2ccccc12
0.019	CC(C)CCC1(O)C(=O)C(C2=NS(=O)(=O)c3cc(NS(C)(=O)=O)ccc3N2)=C(O)c2ccccc21 (stereo not given)
8.4	CC(C)CCc1c2c(c(O)c3ccccc13)C1=Nc3ccc(NS(C)(=O)=O)cc3S(=O)(=O)N1CO2
1.1	COc1c(C2=NS(=O)(=O)c3cc(NS(C)(=O)=O)ccc3N2)c(O)c(CCC(C)C)c2ccccc12
12	CC(C)CCc1c(O)c2c(c3ccccc13)OCN1C2=Nc2ccc(NS(C)(=O)=O)cc2S1(=O)=O

Tested on: not listed separately
Assay: Cytotoxicity against human HuH7 cells
Assay type: cell-based, Huh-7
Conditions: not given

Structure (SMILES)	CC50 [µM]
COc1c(C2=NS(=O)(=O)c3ccccc3N2)cc(CCC(C)C)c2ccccc12	13
COc1c(C2=NS(=O)(=O)c3cc(NS(C)(=O)=O)ccc3N2)c(OC)c2ccccc2c1CCC(C)C	40
COc1c(C2=NS(=O)(=O)c3cc(NS(C)(=O)=O)ccc3N2)cc(CCC(C)C)c2ccccc12	51
CC(C)CCc1c(O)c2c(c3ccccc13)OCN1C2=NS(=O)(=O)c2cc(NS(C)(=O)=O)ccc21	> 100
COc1c(C2=NS(=O)(=O)c3cc(NS(C)(=O)=O)ccc3N2)c(O)c2ccccc2c1CCC(C)C	120
CC(C)CCc1c(F)c(C2=NS(=O)(=O)c3cc(NS(C)(=O)=O)ccc3N2)c(O)c2ccccc12	> 100
CC(C)CCc1c2c(c(O)c3ccccc13)C1=NS(=O)(=O)c3cc(NS(C)(=O)=O)ccc3N1CO2	> 100
CC(C)CCc1cc(C2=NS(=O)(=O)c3ccccc3N2)c(O)c2ccccc12	37
CC(C)CCc1cc(C2=NS(=O)(=O)c3cc(NS(C)(=O)=O)ccc3N2)c(O)c2ccccc12	> 100
CC(C)CCc1c(F)c(C2=NS(=O)(=O)c3ccccc3N2)c(O)c2ccccc12	12
CC(C)CCC1(O)C(=O)C(C2=NS(=O)(=O)c3cc(NS(C)(=O)=O)ccc3N2)=C(O)c2ccccc21 (stereo not given)	> 100
CC(C)CCc1c2c(c(O)c3ccccc13)C1=Nc3ccc(NS(C)(=O)=O)cc3S(=O)(=O)N1CO2	33
COc1c(C2=NS(=O)(=O)c3cc(NS(C)(=O)=O)ccc3N2)c(O)c(CCC(C)C)c2ccccc12	110
CC(C)CCc1c(O)c2c(c3ccccc13)OCN1C2=Nc2ccc(NS(C)(=O)=O)cc2S1(=O)=O	35
